From ChEMBL document CHEMBL1125497, “Synthesis and anticonvulsant activity of enaminones” (J Med Chem, 1992) come the findings set out here.

Experiment [1] in a line: Dose protecting 50% of the mice from tonic hind limb extension at the time of peak convulsant effect after po administration. It counts as functional. The following applies: Mus musculus, Hindlimb. The procedure, abridged: (§1)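 Phase II quantification in CF1 male mice (ca. 24–34 g), dosing ip or po in 0.5% methylcellulose suspension. ED50 is protection from tonic hind limb extension in MES. TD50 is rotorod neurotoxicity. Both were read at time of peak effect and derived by Litchfield–Wilcoxon with 95% confidence limits.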

Experiment [2] can be described thus: Antiepileptic activity in male CF1 mice 30 min after administration measured in maximum electroshock seizure(MES) test at a dose of 100 mg/kg (no. of animals treated /protected); activity value is 2/3. It is filed as functional, Mus musculus.
Experiment [3] is described as follows: Time of peak anticonvulsant effect in CF1 MICE after ip administration. It is filed as functional, Mus musculus. The gist of the method: (§2)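 Male CF1 mice (ca. 24–34 g), compound in 0.5% methylcellulose suspension given ip or po; time (h) at which MES protection (against tonic hind limb extension) peaked was recorded and used for ED50 determination.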
A short description of experiment [4]: Time of peak anticonvulsant effect in CF1 MICE after po administration. It counts as functional, Mus musculus. The procedure, abridged: as §2
The nature of experiment [5]: Antiepileptic activity in male CF1 mice 4 hr after administration measured in subcutaneous pentylenetetrazole (scMet) test at a dose of 100 mg/kg; activity value is 0/1. It counts as functional, Mus musculus.
Experiment [6] can be described thus: Antiepileptic activity in male CF1 mice 1 hr after oral administration measured in neurological toxicity (Tox) test at a dose of 50 mg/kg (no. of animals treated /protected); activity value is 0/4. It counts as functional, Mus musculus.
The nature of experiment [7]: Antiepileptic activity in male CF1 mice 2 hr after oral administration measured in maximum electroshock seizure(MES) test at a dose of 50 mg/kg (no. of animals treated /protected); activity value is 2/4. It is filed as functional, Mus musculus.
In experiment [8] the test system is Rattus norvegicus. Kind of experiment: Average seizure score for the rat cornea 0.5 hr after peroral administration of 60 mg/kg of compound. It counts as functional. The following applies: route oral. The procedure, abridged: (§3)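 Sprague-Dawley rats (85–95 g initial) were kindled with 4 s, 8 mA corneal stimulations (butacaine anesthesia) to 10 consecutive stage 5 seizures. After a vehicle shock and a 2-day shock-free period, test drug was given ip or po and a single shock applied at time of peak effect. Seizures were scored on a modified Racine 0–5 scale. ED50 is the dose reducing severity by 50% (Litchfield–Wilcoxon).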

The nature of experiment [9]: Dose producing neurotoxic effects in 50% of the CF1 mice after intraperitoneal administration. It is filed as functional. The following applies: Mus musculus, ip; read-out: ED50 (the source's name). The procedure, abridged:
as §1

The nature of experiment [10]: Antiepileptic activity in male CF1 mice 0.5 hr after oral administration measured in neurological toxicity (Tox) test at a dose of 10 mg/kg (no. of animals treated /protected); activity value is 0/4. It counts as functional, Mus musculus.
Experiment [11] can be described thus: Antiepileptic activity in male CF1 mice 1.00 hours after oral administration measured in neurological toxicity (Tox) test at a dose of 6 mg/kg (no. of animals treated /protected); activity value is 0/4. It is filed as functional, Mus musculus.
A short description of experiment [12]: Antiepileptic activity in male CF1 mice 1 hr after oral administration measured in maximum electroshock seizure(MES) test at a dose of 6 mg/kg (no. of animals treated /protected); activity value is 1/4. It is filed as functional, Mus musculus.
Experiment [13] in a line: Antiepileptic activity in male CF1 mice 0.25 hr after oral administration measured in maximum electroshock seizure(MES) test at a dose of 10 mg/kg (no. of animals treated /protected); activity value is 3/4. It is filed as functional, Mus musculus.
A short description of experiment [14]: Antiepileptic activity in male CF1 mice 2.00 hours after oral administration measured in neurological toxicity (Tox) test at a dose of 6 mg/kg (no. of animals treated /protected); activity value is 0/4. It counts as functional, Mus musculus.
Experiment [15] deals with Rattus norvegicus. The experiment in a line: Average seizure score for the rat cornea 0.5 hr after peroral administration of 20 mg/kg of compound. The following applies: route oral. It counts as functional. The procedure, abridged:
as §3

For the compound `COC(=O)C1C(=O)C=C(NCc2ccccc2)CC1C` (stereo not given), the ED50 in [1] is 162 mg/kg. The Activity in [2] was found to be 2; in experiment [5], 0; in experiment [6] it was 0; in experiment [7] it was 2. Besides, the TPE in experiment [3] and in experiment [4] was 0.5 h throughout. The Average seizure score with Rattus norvegicus [8] was found to be 3.

On to `COC(=O)C1C(=O)C=C(Nc2ccc(Cl)cc2)CC1C` (stereo not given), for which, in experiment [9], the TD50 is 255 mg/kg. In addition, the Activity is recorded as 0 in experiment [10]; 0 in [11]; 1 in experiment [12]; 3 in experiment [13]; 0 in experiment [14]. The Average seizure score in the experiment on Rattus norvegicus [15] is recorded as 3.
